Assay results from publication PMC2568025 (The Journal of Cell Biology, 2008).
“Also recorded” adds a separate entry of the source. Where a name gives a salt, the structure may show the parent alone. Blank lines part the entries; values can stand above or below the molecule they belong to. Bridge positions count the residues as written; N and C are the ends. Ends that are not written are not given here.

Tests used:
HEK-PR1 cells [1] = assay: Potentiation of CCh-evoked Ca^2+ signals in cell populations; format: cell-based, human; settings: for effect of stimulus alone on [Ca^2+]i / Ca^2+ release (absence of CCh): somatostatin 1 μM; for effect on CCh-evoked Ca^2+ signals: 30 mM; for increase in the sensitivity to CCh: PTH 100 nM 1 min, 8-Br-cAMP 10 mM 20 min; for Δ [Ca^2+]i Maximal increase: potentiation of CCh-evoked Ca^2+ signal, 30-s stimulation; for potentiation of CCh-evoked Ca^2+ signals: qualitative
HEK-PR1 cells [2] = assay: Single cell imaging of [Ca^2+]i; format: cell-based, human; settings: single cell analyses
IP3R = assay: IP3-evoked Ca^2+ release from permeabilized cells
PKA = settings: ref He et al., 2003; cited from earlier work
HEK-PR1 cells [3] = settings: <100 μM; ref Short and Taylor, 2000; Tovey et al., 2003; cited from earlier work
HEK-PR1 cells [4] = assay: cAMP production measured by RIA; format: cell-based, human; settings: for Δ cAMP Maximal response: identical conditions to Ca^2+ assay (with CCh); for EC50: read-out: Δ cAMP EC50
HEK-PR1 cells [5] = assay: Protein phosphorylation by Western blot with AbP; format: cell-based, human; settings: H89 10 μM for 20 min
Summary of the method: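 Cells treated with 8-Br-cAMP (10 mM, 20 min), FK (100 μM, 30 s) or PTH (100 nM, 30 s), alone or after H89 (10 μM, 20 min) or st-ht31 (100 μM, 30 min). Lysed at 4°C in Triton X-100 buffer, pH 7.4, with NaF, pyrophosphate and vanadate. Blots probed with anti-phospho Ser/Thr antibody. For IP3R, the immunoprecipitated receptor signal was normalised to IP3R3 and expressed relative to unstimulated cells (n = 3–4).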

[6] = Homo sapiens, read-out: Δ [Ca^2+]i EC50

Molecule: somatostatin (AGCKNFFWKTFTSC; disulfide 3-14 (inferred); ends not checked; UniProt P61278 103-116, looked up)
- effect of stimulus alone on [Ca^2+]i / Ca^2+ release (absence of CCh) (HEK-PR1 cells [1]): nor does

Molecule: C[N+](C)(C)CCOC(N)=O [CCh, Carbachol]
- cells that responded to CCh (HEK-PR1 cells [2]): 98 ± 1%

- EC50 (IP3R; read-out: EC50 for potentiation of IP3-evoked Ca^2+ release, permeabilized cells): 324000 ± 45000 nM
Molecule: Nc1ncnc2c1nc(Br)n2[C@@H]1O[C@@H]2COP(=O)(O)O[C@H]2[C@H]1O [8-Br-cAMP]
- concentrations that activate PKA (PKA): < 100 µM
- potentiation of Ca^2+ signals at low concentrations (HEK-PR1 cells [3]): did not significantly potentiate
- effect on CCh-evoked Ca^2+ signals (HEK-PR1 cells [1]; intact cells): similarly potentiated
- increase in the sensitivity to CCh (HEK-PR1 cells [1]; intact cells): three- to fourfold
- EC50 (HEK-PR1 cells [1]; read-out: EC50 for potentiation of CCh-evoked Ca^2+ signals, intact cells, 1 mM CCh, 20-min preincubation): 870000 ± 370000 nM

Molecule: Nc1nc2c(nc(Br)n2[C@@H]2O[C@@H]3COP(=O)(O)O[C@H]3[C@H]2O)c(=O)[nH]1 [8-Br-cGMP]
- effect on CCh-evoked Ca^2+ signals (HEK-PR1 cells [1]; intact cells): ineffective

Molecule: C=C[C@@]1(C)CC(=O)[C@]2(O)[C@@]3(C)[C@@H](O)CCC(C)(C)[C@@H]3[C@H](O)[C@H](OC(C)=O)[C@@]2(C)O1 [FK, forskolin]
- Δ cAMP Maximal response (HEK-PR1 cells [4]; 30-s stimulation): 236 ± 29 fmol/sample
- EC50 (HEK-PR1 cells [4]; Homo sapiens): 3300 ± 400 nM
- cells that responded to CCh in which the Ca^2+ signal was potentiated (HEK-PR1 cells [2]): 95 ± 3%
- EC50 (HEK-PR1 cells [1]; [6]): 8700 ± 2000 nM
- Δ [Ca^2+]i Maximal increase (HEK-PR1 cells [1]): 55 ± 5 nM
- potentiation of CCh-evoked Ca^2+ signals (HEK-PR1 cells [1]): So too did
- effect of stimulus alone on [Ca^2+]i / Ca^2+ release (absence of CCh) (HEK-PR1 cells [1]): no significant effect

Molecule: Cl.Cl.O=S(=O)(NCCNC/C=C/c1ccc(Br)cc1)c1cccc2cnccc12 [H89, H89 dihydrochloride]
- effect on phosphorylation of proteins stimulated by PTH, FK and 8-Br-cAMP (HEK-PR1 cells [5]): prevented
- effect of inhibition of PKA on responses of intact cells to 8-Br-cAMP (HEK-PR1 cells [1]; 10 μM H89, unpublished data): unaffected
- effect of H89 on sensitivity to isoproterenol (HEK-PR1 cells [1]; by competing for occupancy of β-adrenoceptors (Fig. S2 E)): decreased the sensitivity to isoproterenol

Molecule: CO[C@H]1C2OP(=O)(O)OC[C@H]2O[C@H]1n1c(Br)nc2c(N)ncnc21 (stereo partly shown) [8-Br-2′-O-methyladenosine-3′,5′-cAMP]
- effect on CCh-evoked Ca^2+ signals (HEK-PR1 cells [1]; intact cells): no effect

Molecule: C=C[C@@]1(C)CC(=O)[C@@H]2[C@@]3(C)CCCC(C)(C)[C@@H]3[C@H](O)[C@H](OC(C)=O)[C@@]2(C)O1 [1,9-dideoxyforskolin]
- effect on [Ca^2+]i either alone or with CCh (HEK-PR1 cells [1]; 100 μM, unpublished data): no effect

Molecule: CCCCC[C@H](O)/C=C/[C@H]1[C@H](O)CC(=O)[C@@H]1CCCCCCC(=O)O [PGE1, Prostaglandin E1]
- potentiation of CCh-evoked Ca^2+ signals (HEK-PR1 cells [1]): potentiated CCh-evoked Ca^2+ signals

Molecule: CC(C)NCC(O)c1ccc(O)c(O)c1 (racemic) [Isoproterenol, (±)-isoproterenol hydrochloride]
- Δ cAMP Maximal response (HEK-PR1 cells [4]; 30-s stimulation): 91 ± 15 fmol/sample
- EC50 (HEK-PR1 cells [4]; Homo sapiens): 113 ± 43 nM
- cells that responded to CCh in which the Ca^2+ signal was potentiated (HEK-PR1 cells [2]): 80 ± 4%
- EC50 (HEK-PR1 cells [1]; [6]): 90 ± 24 nM
- Δ [Ca^2+]i Maximal increase (HEK-PR1 cells [1]): 30 ± 6 nM
- potentiation of CCh-evoked Ca^2+ signals (HEK-PR1 cells [1]): potentiated CCh-evoked Ca^2+ signals
- effect of stimulus alone on [Ca^2+]i / Ca^2+ release (absence of CCh) (HEK-PR1 cells [1]): no significant effect

- affinity of IP3R site for cAMP relative to that of PKA or CNGC (IP3R; ref Wong and Scott, 2004 for PKA or CNGC): ~20,000 times lower
Molecule: Nc1ncnc2c1ncn2[C@@H]1O[C@@H]2COP(=O)(O)O[C@H]2[C@H]1O [cAMP, cyclic adenosine monophosphate]
- increase in sensitivity of IP3-evoked Ca^2+ release (IP3R; permeabilized HEK cells, high concentrations of cAMP): ~4.5 fold

Molecule: CC(C)Cn1c(=O)n(C)c(=O)c2[nH]cnc21 [IBMX, 3-isobutyl-1-methylxanthine]
- effect of PDE inhibition on potentiated Ca^2+ signals (HEK-PR1 cells [1]; IBMX 1 mM for 20 min): slight inhibition

Molecule: human PTH(1–34)
- Δ cAMP Maximal response (HEK-PR1 cells [4]; 30-s stimulation): 6,662 ± 1232 fmol/sample
- EC50 (HEK-PR1 cells [4]; 30-s stimulation, with CCh): 29 ± 7 nM
- cells that responded to CCh in which the Ca^2+ signal was potentiated (HEK-PR1 cells [2]): 99 ± 1%
- increase in the sensitivity to CCh (HEK-PR1 cells [1]; intact cells): three- to fourfold
- Δ [Ca^2+]i Maximal increase (HEK-PR1 cells [1]): 101 ± 14 nM
- EC50 (HEK-PR1 cells [1]; read-out: EC50 for PTH-mediated Ca^2+ signaling, after loss of AC6 (siRNA)): 54 ± 5 nM
- EC50 (HEK-PR1 cells [1]; read-out: EC50 for PTH-mediated Ca^2+ signaling, before loss of AC6): 63 ± 3 nM
- effect of stimulus alone on [Ca^2+]i / Ca^2+ release (absence of CCh) (HEK-PR1 cells [1]): does not alone cause Ca^2+ release; also recorded: no significant effect
